Assay outcomes deposited in PubChem by Broad Institute.
This is a sample that favours compounds with a hit; in the whole collection about 2.8% have one here.
SR-BI HDL uptake: mouse SR-BI HDL lipid transfer inhibition | Q61009 | ldlA[mSR-BI] CHO cells, DiI-HDL uptake fluorescence, 3 h | inhibition, % at 12.5 µM | hit rate 0.96% among 320,000 | AID 488896;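 active = mean replicate inhibition of at least 70% and a set share of replicates each scoring 70 or more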;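 note: 0% = median of neutral control wells and 100% = median of positive control wells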
Target sequence (Q61009 whole entry, looked up): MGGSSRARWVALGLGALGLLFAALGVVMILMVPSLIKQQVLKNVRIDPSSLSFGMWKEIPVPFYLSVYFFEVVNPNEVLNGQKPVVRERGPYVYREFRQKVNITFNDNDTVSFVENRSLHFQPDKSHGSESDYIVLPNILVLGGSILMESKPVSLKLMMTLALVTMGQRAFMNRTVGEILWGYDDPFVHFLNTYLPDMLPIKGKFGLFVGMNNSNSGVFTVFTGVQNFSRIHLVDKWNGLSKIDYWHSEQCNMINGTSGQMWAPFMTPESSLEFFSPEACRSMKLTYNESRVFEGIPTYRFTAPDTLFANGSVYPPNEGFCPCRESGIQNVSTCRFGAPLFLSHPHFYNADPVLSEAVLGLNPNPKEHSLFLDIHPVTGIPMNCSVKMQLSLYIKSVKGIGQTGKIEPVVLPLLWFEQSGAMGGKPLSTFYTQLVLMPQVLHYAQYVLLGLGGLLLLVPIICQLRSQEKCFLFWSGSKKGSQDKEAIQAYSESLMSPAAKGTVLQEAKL
CAL PDZ FP-1: inhibitors of human CAL PDZ peptide binding; hit rate 0.02% among 330,000; inhibition, % at 20 µM; purified CAL PDZ, TMR-peptide fluorescence polarization, 1 h;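 active = highest replicate inhibition of at least 40%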;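 note: plate controls were DMSO neutral control wells for no effect and unlabeled competitor peptide control wells for full effect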
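Material: tagged CAL PDZ protein CerCALP, purified; buffer or medium: sodium phosphate/NaCl buffer pH 7.4 with TCEP, IgG, Thesit; also added: fluorescent TMR peptide probe; schedule: 1 h incubation at room temperature before polarization reading; technique: fluorescence polarization from S- and P-plane intensities, G-factor corrected; control set: unlabelled peptide and DMSO controls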
dFosB act-1: mouse delta FosB homodimer activation; P13346; purified delta FosB, TAMRA-CDK5 oligo fluorescence polarization; percent of positive-control signal above neutral wells; activation, % at 25 µM; hit rate 0.99% among 340,000; AID 493131;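 active = mean activation above about 17%, with every replicate also reaching it, limit read from the data, passing the limit was not always enough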
CAL PDZ FP-2: inhibitors of human CAL PDZ peptide binding; Q9HD26; purified CAL PDZ, TMR-peptide fluorescence polarization, 1 h; inhibition, % at 24.9 µM; hit rate 0.92% among 300,000; AID 602252;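 active = mean inhibition of at least 30% with at least half of replicates also reaching 30%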;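 note: 0% = DMSO neutral control and 100% = excess unlabeled competitor peptide PRC23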
SR-BI DiI-HDL act: enhances SR-BI lipid uptake from DiI-HDL | CHO ldlA[mSR-BI] cells, DiI-HDL uptake fluorescence, 3 h; 100 = double the neutral-control signal | activation, % at 12.5 µM | hit rate 0.096% among 320,000 | AID 504775;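 active = mean replicate activation of at least 60% and every replicate at or above 60%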;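 note: 0% = median plate neutral-control signal and 100% = twice that signal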
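System: CHO ldlA[mSR-BI] cells / Medium: HEPES-buffered (25 mM, pH 7.4) F12 plus 0.5% BSA / Probe or stimulus: labelled HDL, 10 µg/mL / Doses: single compound concentration, delivered by pin transfer / Schedule: 3 h, 37 °C / Measured by: DiI fluorescence, bottom read / Measure: cell-associated DiI fluorescence as measure of HDL uptake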
dFosB act-2: enhances mouse delta FosB homodimer binding to DNA; AID 588690; activation, % at 24.9 µM; shares compounds with dFosB act-1; 2,400 tested, under 10 active; purified delta FosB, TAMRA-CDK5 oligo fluorescence polarization; normalised: neutral wells 0, positive control 100;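 active = highest replicate activation at or above 34% and every replicate reaching that threshold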;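 note: higher polarization means more probe DNA bound by delta FosB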
Numbers without * were called inactive.

Results for O=C(CNC(=O)c1cccc(Br)c1)N/N=C/c1ccc2c(c1)OCO2 ?
SR-BI HDL uptake: -4.1; CAL PDZ FP-1: -0.9; dFosB act-1: 18.4*; CAL PDZ FP-2: -3.4; SR-BI DiI-HDL act: 4.1; dFosB act-2: 2.7

How did CCN(CC(=O)Nc1c(F)cccc1F)C(=O)c1cc(S(=O)(=O)N2CCOCC2)ccc1N1CCCC1 do in these assays?
SR-BI HDL uptake: -40.6; CAL PDZ FP-1: 0.2; dFosB act-1: -5.8; SR-BI DiI-HDL act: 40.6

Results for COc1ccc(-c2cc(=O)oc3cc(OCC(=O)Nc4ccc(CCO)cc4)ccc23)cc1 ?
SR-BI HDL uptake: 18.3; CAL PDZ FP-1: 0.7; dFosB act-1: 21.9*; CAL PDZ FP-2: 8.6; SR-BI DiI-HDL act: -18.3; dFosB act-2: 1.2

What do the screens show for `O=C(NC1=NCCS1)c1cccs1`?
SR-BI HDL uptake: -4.7; CAL PDZ FP-1: -0.6; dFosB act-1: 26.8*; CAL PDZ FP-2: -26.7; SR-BI DiI-HDL act: 4.7; dFosB act-2: 2.2

How did Cc1ccc(COc2ccc(/C=N/NC(=O)c3nnn(-c4nonc4N)c3COc3ccc(F)cc3)cc2)cc1 do in these assays?
SR-BI HDL uptake: 71.0*; CAL PDZ FP-1: -0.2; dFosB act-1: 48.5*; CAL PDZ FP-2: -6.2; SR-BI DiI-HDL act: -71.0; dFosB act-2: -0.1

What do the screens show for `COc1cccc(-c2c(-c3cc(OC)cc(OC)c3)n(C)c3ccc(-c4ccc5[nH]ccc5c4)cc23)c1`?
SR-BI HDL uptake: 63.2; CAL PDZ FP-1: 0.5; dFosB act-1: -3.6; CAL PDZ FP-2: -4.5; SR-BI DiI-HDL act: -63.2

Results for CN(C)c1nc2c(c(=O)[nH]c(=O)n2C)n1CCCc1ccccc1 ?
SR-BI HDL uptake: -24.2; dFosB act-1: -7.0; CAL PDZ FP-2: -1.4; SR-BI DiI-HDL act: 24.2

What do the screens show for `CC(=O)c1cc2c(cc1N/C(=N/S(=O)(=O)c1ccc(Br)cc1)c1ccccc1)OCO2`?
SR-BI HDL uptake: 50.9; CAL PDZ FP-1: -4.3; dFosB act-1: 62.4*; SR-BI DiI-HDL act: -50.9; dFosB act-2: -1.3

How did O=C(Nc1ccc2oc(=O)ccc2c1)c1ccc(-c2cccc(Cl)c2)o1 do in these assays?
CAL PDZ FP-1: -3.5; dFosB act-1: 98.6*; CAL PDZ FP-2: -1.4; dFosB act-2: 3.7

Results for O=C(COC(=O)c1cccs1)Nc1ccc(F)c(F)c1 ?
SR-BI HDL uptake: -13.8; CAL PDZ FP-1: -0.6; dFosB act-1: -5.6; CAL PDZ FP-2: -2.1; SR-BI DiI-HDL act: 13.8

Results for Cc1cc(Br)ccc1SCC(=O)OC/C(O)=C(\C#N)c1nc2ccccc2[nH]1 ?
CAL PDZ FP-1: 0.0; dFosB act-1: 51.7*; CAL PDZ FP-2: 0.5; dFosB act-2: 4.5

How did Cc1ccc(NC(=O)Cn2nnc(C(=O)NCCc3ccccc3)c2N)cc1Cl do in these assays?
SR-BI HDL uptake: 22.4; CAL PDZ FP-1: -2.9; dFosB act-1: 18.6*; CAL PDZ FP-2: -5.2; SR-BI DiI-HDL act: -22.4; dFosB act-2: 1.8

How did COc1ccc2nc(C)cc(SCC(=O)Nc3c(C)cccc3C)c2c1 do in these assays?
SR-BI HDL uptake: 20.2; CAL PDZ FP-1: -3.1; dFosB act-1: 73.3*; CAL PDZ FP-2: -2.7; SR-BI DiI-HDL act: -20.2; dFosB act-2: -4.4

How did CC(C)C[C@@H](CN1CCCC1CN1C(=S)NC[C@@H]1Cc1ccc(O)cc1)N1C[C@H](Cc2ccccc2)N(CC2CCCCCC2)C1=S (stereo partly drawn) do in these assays?
SR-BI HDL uptake: -8.0; CAL PDZ FP-1: -1.0; dFosB act-1: 45.1*; CAL PDZ FP-2: -4.8; SR-BI DiI-HDL act: 8.0; dFosB act-2: 4.6

Results for Cc1cc(C(F)(F)F)c(C#N)c(SCC(=O)Nc2nc3cc(Br)ccc3s2)n1 ?
SR-BI HDL uptake: -11.8; CAL PDZ FP-1: -2.4; dFosB act-1: 37.5*; CAL PDZ FP-2: 15.4; SR-BI DiI-HDL act: 11.8; dFosB act-2: 6.6

What do the screens show for `Cc1cc(C)cc(NC(=O)CN2CCN(c3ccccc3)CC2)c1`?
SR-BI HDL uptake: 5.7; CAL PDZ FP-1: 1.1; dFosB act-1: -7.9; CAL PDZ FP-2: -4.2; SR-BI DiI-HDL act: -5.7

Results for Oc1nc(Nc2cccc(Cl)c2)sc1/C=C1\C=Nc2ccccc21 ?
SR-BI HDL uptake: 25.4; CAL PDZ FP-1: 0.1; dFosB act-1: 10.4; SR-BI DiI-HDL act: -25.4

How did O=C(COC(=O)CN1C(=O)NC2(CCCCC2)C1=O)Nc1cc(F)ccc1F do in these assays?
SR-BI HDL uptake: -4.0; CAL PDZ FP-1: -2.1; dFosB act-1: 6.7; CAL PDZ FP-2: -6.6

How did Cc1ccccc1C(=O)Nc1cccc(NC(=S)NC(=O)c2cccs2)c1 do in these assays?
SR-BI HDL uptake: 60.0; CAL PDZ FP-1: 0.2; dFosB act-1: 50.2*; CAL PDZ FP-2: -4.8; dFosB act-2: 0.0

How did O=C(N/N=C/C=C\c1ccccc1[N+](=O)[O-])c1cc(-c2ccc3ccccc3c2)n[nH]1 do in these assays?
SR-BI HDL uptake: 66.8; CAL PDZ FP-1: -3.5; dFosB act-1: 24.7*; CAL PDZ FP-2: -3.4; SR-BI DiI-HDL act: -66.8; dFosB act-2: 2.5

What do the screens show for `O=C(Nc1ccc(C(=O)c2ccccc2)cc1)c1ccccc1`?
SR-BI HDL uptake: 35.7; CAL PDZ FP-1: -3.7; dFosB act-1: -6.2; CAL PDZ FP-2: -2.6; SR-BI DiI-HDL act: -35.7

What do the screens show for `COc1cc(-n2c(=O)c3ccccc3n(Cc3cccc(C)c3)c2=O)cc(OC)c1OC`?
SR-BI HDL uptake: -17.6; CAL PDZ FP-1: 1.0; dFosB act-1: 53.2*; CAL PDZ FP-2: 0.2; SR-BI DiI-HDL act: 17.6; dFosB act-2: 4.5

How did Cc1cc(F)ccc1S(=O)(=O)Nc1ccc(C(=O)N2CCCCCC2)cc1 do in these assays?
SR-BI HDL uptake: -0.9; CAL PDZ FP-1: -0.1; dFosB act-1: -7.9; CAL PDZ FP-2: 2.0; SR-BI DiI-HDL act: 0.9

What do the screens show for `Cc1ccc2c(c1)NC(=O)c1cc([N+](=O)[O-])ccc1O2`?
SR-BI HDL uptake: -20.1; CAL PDZ FP-1: -0.7; dFosB act-1: 31.4*; SR-BI DiI-HDL act: 20.1; dFosB act-2: 2.3

What do the screens show for `Cc1cc(=O)[nH]c(N/N=C/c2c(C)nn(-c3ccc(F)cc3)c2Cl)n1`?
SR-BI HDL uptake: 23.1; CAL PDZ FP-1: 0.9; dFosB act-1: 45.8*; CAL PDZ FP-2: -3.3; SR-BI DiI-HDL act: -23.1; dFosB act-2: 0.4

How did O=C(NCCN1CCOCC1)C(=O)c1c[nH]c2ccccc12 do in these assays?
CAL PDZ FP-1: -1.6; dFosB act-1: 4.2; CAL PDZ FP-2: -2.6

What do the screens show for `Cc1ccccc1NC(=O)Cn1nnc2c(cnn2-c2ccc(F)cc2)c1=O`?
SR-BI HDL uptake: -3.4; CAL PDZ FP-1: -1.9; dFosB act-1: 18.0*; CAL PDZ FP-2: -1.1; SR-BI DiI-HDL act: 3.4; dFosB act-2: 4.4

What do the screens show for `C=CCn1c(SCC(=O)NCC(c2ccccc2)N(C)C)nnc1C1CCCCC1` (stereo not drawn)?
SR-BI HDL uptake: -0.3; CAL PDZ FP-1: -2.0; dFosB act-1: -9.0; CAL PDZ FP-2: -4.8; SR-BI DiI-HDL act: 0.3
